Screening results: PubChem BioAssay, several laboratories
Most compounds without a hit are left out; they make up all but 4% or so of the library.
S1P3 antagonist = blocks the human S1P3 receptor | Q99500 | AID 485 | inhibition, % at 4.98 µM | CHO S1P3 NFAT-BLA reporter, FRET fluorescence, antagonist mode | 170,000 compounds, 0.27% hits;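 active means inhibition above the plate cutoff, the mean inhibition of test wells on that plate plus 3 SD, cut at about 28% in these data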;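 further: cells challenged with S1P at its EC80 of 0.8 µM; blue over green emission ratio from cleaved BLA substrate after 4 h stimulation; 0% = S1P-stimulated wells and 100% = unstimulated DMSO-only wells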
Target sequence (Q99500 whole entry, looked up): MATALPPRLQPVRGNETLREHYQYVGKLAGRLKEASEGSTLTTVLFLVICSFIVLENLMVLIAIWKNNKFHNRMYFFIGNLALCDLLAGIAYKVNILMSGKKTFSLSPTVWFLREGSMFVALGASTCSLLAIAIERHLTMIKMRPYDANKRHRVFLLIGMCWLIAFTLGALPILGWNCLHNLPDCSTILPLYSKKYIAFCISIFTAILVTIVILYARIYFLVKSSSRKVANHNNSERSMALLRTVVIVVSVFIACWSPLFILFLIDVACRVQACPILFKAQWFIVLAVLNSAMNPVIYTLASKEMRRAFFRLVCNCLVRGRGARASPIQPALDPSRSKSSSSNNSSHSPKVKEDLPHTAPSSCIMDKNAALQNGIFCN
CHOP inhibitor = blocks CHOP induction under ER stress; CHO-K1 CHOP-promoter luciferase, tunicamycin-induced, 15-18 h; inhibition, % at 10 µM; 220,000 compounds, 3.8% hits; AID 2732;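 active means compounds that reduced the stress-induced luciferase reporter signal by more than about 70% of percent inhibition, limit read from the data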;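 further: 0% = tunicamycin plus vehicle and 100% = wells without tunicamycin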
Hsp70 activator = transcriptional activators of Hsp70. HeLa Hsp70 promoter luciferase reporter, luminescence; scaled: vehicle 0, proteasome-inhibitor control 100%. activation, % at 10 µM. 200,000 compounds, 0.04% hits. AID 1203;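 active means activation above the mean across all tested compounds plus 3 SD, cutoff set per campaign, cut at about 5.5% in these data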;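 further: 100% = MG132 at 30 µM as the positive control and 0% = DMSO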
MDM2 E3 inh = Mdm2 E3 ligase (human) inhibition; Q00987; cell-based MDM2 ubiquitination luciferase reporter, 2 h; 0 = plate control, 100 = twice control, blank-subtracted; signal enhancement, % at 5 µM; 210,000 compounds, 0.11% hits;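 active means signal enhancement of 30% or more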;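 further: luminescence tracks abundance of the self-degrading MDM2-luciferase fusion protein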
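Assay system: stable mammalian line carrying autodegrading MDM2–luciferase fusion reporter; Input: 2000 cells in each well; Compound dosing: single-point 5 µM; Schedule: 2 h compound exposure at 37 °C; Signal: SteadyLite luciferase luminescence after 15 min room-temperature reagent incubation; Evaluation: % luminescence enhancement versus blank-corrected plate control mean; Benchmarks: plate controls and plate blanks.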
* = called active by the depositor; nt = no result given.

SMILES	S1P3 antagonist	CHOP inhibitor	Hsp70 activator	MDM2 E3 inh
CCc1ccc(CNC(=O)CN2C(=O)COc3ccccc32)cc1	-5	18	0	-21
CCNC(=O)c1ccccc1SCc1ccccc1	12	-21	0	-8
COc1cccc(NCc2cc3c(C(C)(C)C)nn(-c4ccccc4)c3[nH]c2=O)c1	nt	71*	0	-31
COc1cc(/C=C/C(=O)N2C(=O)c3cccc(N)c3C2=O)cc(OC)c1OC	-6	94*	0	7
COc1ccc(CC(=O)Nc2cccc(-c3nnc(-c4ccc(C)cc4)o3)c2)cc1OC	-11	76*	0	-10
Cc1cccc(N2CCN(c3ccc(N4C(=O)CCCC4=O)cc3[N+](=O)[O-])CC2)c1C	-4	84*	0	-11
Cc1cc(C)nc(NS(=O)(=O)c2ccc(NC(=O)CCC3COc4ccccc4O3)cc2)n1 (stereo unspecified)	-12	77*	0	3
O=C(N/N=C/c1ccccn1)c1cc(-c2ccc(Cl)cc2)nc2ccccc12	-1	83*	-1	-18
CC(C)CC(=O)Nc1ccc2oc(-c3cccnc3)nc2c1	-42	-16	0	1
CCOC(=O)c1ccc(N2CSC3=C(C#N)C(c4cccs4)CC(=O)N3C2)cc1 (stereo unspecified)	96*	22	0	-16
Cc1noc(C)c1COc1cccc(C(=O)Nc2ccc(OCc3ccccc3)cc2)c1	nt	40	0	-3
CN(C)c1ccc(NC2=C(Cl)C(=O)c3ccccc3C2=O)cc1	-49	95*	0	-7
O=C(CCS(=O)(=O)c1cccc2nonc12)N1CC(=O)N(CCc2ccccc2)C(=O)C1	nt	73*	0	-1
Oc1[nH]c2ccccc2c1N=NC(=S)N1CCOCC1	8	4	nt	31*
Cc1ccc2c(COC(=O)c3n[nH]c4ccccc34)cc(=O)oc2c1	nt	50	0	-10
Cc1ccc(NC(=O)c2cc(N3C(=O)CCC3=O)ccc2N2CCOCC2)cc1	-12	-21	0	-4
O=C(CN1CCCCC1)Nc1ccc(NC(=O)c2ccc(Cl)cc2)cc1Cl	nt	85*	0	-4
O=C(Nc1ccc2c(c1)C(=O)NC2=O)c1ccc2ncsc2c1	-20	9	0	-1
Cc1cc(/C=C2\SC(=S)N(C)C2=O)c(C)n1-c1cccc(O)c1	-17	29	nt	-64
O=C(N/C=N/OCc1ccc(Cl)cc1Cl)NOCc1ncc(C(F)(F)F)cc1Cl	nt	95*	0	2
CCCc1nc2oc3cc(OC)ccc3c(=O)c2c(=O)n1Cc1ccco1	-4	-8	0	-8
O=[N+]([O-])c1ccc(NC(=S)N2CCN(c3ccc(F)cc3)CC2)cc1	nt	84*	0	-18
Cc1cc(-c2csc(N)n2)c(C)n1CCC(C)C	nt	79*	0	-9
CC(=O)NC1(c2ccccc2)CCN(c2cc(C)nc(-c3ccccc3)n2)CC1	-3	10	0	15
Cc1nnc(NC(=O)c2sc3ccccc3c2Cl)s1	-16	49	0	-53
SMILES	S1P3 antagonist	CHOP inhibitor	Hsp70 activator	MDM2 E3 inh
Nn1c(-c2ccc(O)cc2)nnc1-c1ccc(O)cc1	-8	-9	nt	nt
O=C(O)C1CCCN(S(=O)(=O)c2ccc3c(c2)OCCO3)C1 (stereo unspecified)	13	19	0	0
O=C(NCc1cccnc1)/C(=C\c1ccc(-c2ccc(Cl)c(Cl)c2)o1)S(=O)(=O)c1ccccc1	10	110*	0	nt
CC(C)(C)c1ccc(C(=O)OCC(=O)Nc2sc3c(c2C#N)CCC3)cc1	3	90*	0	nt
Cc1ccccc1CNC(=O)CN(c1cccc([N+](=O)[O-])c1)S(C)(=O)=O	-14	4	0	2
Cn1c(=O)c2c(nc(N/N=C/c3cccnc3)n2Cc2ccccc2)n(C)c1=O	-1	12	nt	-8
Clc1ccc(OCc2nc(-c3ccncc3)no2)c(Cl)c1	28	83*	0	-7
COC(=O)NNC(=S)Nc1ccc(Br)cc1	0	32	0	-1
CCOc1ccc(NCc2cc3c(C(C)(C)C)nn(-c4ccccc4)c3[nH]c2=O)cc1	nt	59	0	0
Oc1ccc2ccccc2c1C=Nc1ccc(N2CCOCC2)cc1	nt	78*	0	-4
